Screening data from PubChem.
Shown are actives, neighbours in structure and some others; about 1.9% of the full set was active somewhere.
NSD2 inh = NSD2 (human) methyltransferase inhibition; inhibition, % at 12.5 µM; O96028; 0.54% of 310,000 active; NSD2 peptide methylation, AlphaScreen, 120 min; in the data active = inhibition above about 50%
MBD2 DNA inh = MBD2-methylated oligo binding inhibition | Q9UBB5 | TR-FRET, MBD2 binding to methylated oligonucleotide | inhibition, % at 4.4 µM | 0.31% of 370,000 active | AID 686964; in the data active = inhibition above about 13%
LEDGF integ inh = blocks HIV-1 LEDGF/p75-dependent DNA integration; TR-FRET IN-LEDGF/p75 DNA integration, Eu/Cy5; inhibition, % at 3.7 µM; 0.64% of 370,000 active; AID 743269;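 active = inhibition above the screen-wide mean plus 3 SD, cut at about 13% in these data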;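 also: signal is the Cy5 over europium emission ratio at 671 and 618 nm; 0% = plate median of compound wells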
TDP2 absorb = TDP2 (human) inhibition, absorbance primary screen; O95551; recombinant TDP2, T5PNP hydrolysis, p-nitrophenol absorbance 415 nm; inhibition, % at 12.8 µM; 0.34% of 370,000 active; AID 720702;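 active = inhibition above the mean of all tested compounds plus 3 SD, set per campaign, cut at about 25% in these data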;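 also: 0% = DMSO with enzyme and 100% = buffer with substrate but no TDP2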
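Assay system: recombinant human TDP2 / Reagent: T5PNP substrate at 5 mM, a TopII-DNA adduct mimic / Measured by: epi absorbance from released p-nitrophenol / Evaluation: % inhibition relative to enzyme-containing and enzyme-free wells / Control set: enzyme-free and DMSO wells / Replicates: each compound tested once, singlicate / Schedule: enzyme reaction with compound for 2 h at 37 °C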
UHRF1 binding = UHRF1 methyl-DNA binding inhibition | 0.75% of 370,000 active | UHRF1 binding to methylated oligo, TR-FRET | inhibition, % at 4.4 µM | Q96T88; in the data active = inhibition above about 21%;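 also: UHRF1 SRA domain binding a hemimethylated CpG hairpin DNA probe; 0% = median of test compound wells and 100% = reference inhibitor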
Target sequence (Q96T88 whole entry, looked up, the tested form may be a part): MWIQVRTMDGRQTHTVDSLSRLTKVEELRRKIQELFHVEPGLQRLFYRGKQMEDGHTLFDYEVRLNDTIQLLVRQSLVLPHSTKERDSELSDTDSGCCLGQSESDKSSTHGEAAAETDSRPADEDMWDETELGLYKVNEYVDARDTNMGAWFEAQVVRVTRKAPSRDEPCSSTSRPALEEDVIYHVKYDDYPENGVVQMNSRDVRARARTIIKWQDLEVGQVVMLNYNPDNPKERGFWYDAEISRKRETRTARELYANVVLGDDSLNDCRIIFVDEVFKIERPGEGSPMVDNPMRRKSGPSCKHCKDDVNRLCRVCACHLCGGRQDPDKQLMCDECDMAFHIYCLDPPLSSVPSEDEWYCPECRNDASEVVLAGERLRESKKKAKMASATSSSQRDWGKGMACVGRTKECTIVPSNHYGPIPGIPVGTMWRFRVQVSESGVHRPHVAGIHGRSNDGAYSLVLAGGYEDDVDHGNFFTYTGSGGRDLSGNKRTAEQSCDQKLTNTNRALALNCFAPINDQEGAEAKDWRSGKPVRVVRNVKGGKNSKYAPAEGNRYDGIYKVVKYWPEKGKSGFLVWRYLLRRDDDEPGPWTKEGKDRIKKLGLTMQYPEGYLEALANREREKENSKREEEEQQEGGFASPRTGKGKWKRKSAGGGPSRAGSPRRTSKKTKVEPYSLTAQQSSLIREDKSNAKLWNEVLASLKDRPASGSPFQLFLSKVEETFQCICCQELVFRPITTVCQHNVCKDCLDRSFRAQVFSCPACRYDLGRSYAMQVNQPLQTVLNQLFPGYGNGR
Casp6 inh = inhibitors of human caspase-6; 0.53% of 350,000 active; purified caspase-6, Z-VEID-R110 cleavage fluorescence; inhibition, % at 12.5 µM; P55212;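 active = mean inhibition across replicates at least about 35%, with every replicate also reaching that limit, limit read from the data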;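 also: 0% = median of neutral control wells and 100% = no fluorescence left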
* hit, by the source's call.

Results for COC(=O)c1ccc2nc(-c3ccc(Cl)cc3)c(Cc3ccc(OC)cc3C)n2c1 ?
MBD2 DNA inh: 10; LEDGF integ inh: 1; TDP2 absorb: 6; UHRF1 binding: 25*; Casp6 inh: -1

Results for Cc1cc(=O)oc2n[nH]c(-c3ccccc3)c12 ?
NSD2 inh: -2; MBD2 DNA inh: -5; LEDGF integ inh: 1; TDP2 absorb: -4; UHRF1 binding: -4

How did C[C@@H]1CN([C@H](C)CO)C(=O)c2cc(C#CC3CCCCC3)cnc2O[C@H]1CN(C)Cc1ccncc1 do in these assays?
Casp6 inh: -3

Results for CC12COC3(P(=O)(c4ccccc4)c4ccccc4)CC1CCC23CP(=O)(c1ccccc1)c1ccccc1 (stereo not drawn) ?
NSD2 inh: 4; MBD2 DNA inh: 11; LEDGF integ inh: -2; TDP2 absorb: -10; UHRF1 binding: 22*; Casp6 inh: 6

What do the screens show for `O=C(NCC1CCCO1)C1CCN(C2CCN(CCCC3CCCC3)CC2)CC1` (stereo not drawn)?
NSD2 inh: -1; MBD2 DNA inh: 8; LEDGF integ inh: -5; TDP2 absorb: -3; UHRF1 binding: 23*; Casp6 inh: -20

How did Cc1cccc(-c2ccc([C@@H]3[C@@H](CO)N4C(=O)CN(C(=O)c5cccnc5)C[C@H]34)cc2)c1 do in these assays?
Casp6 inh: 0

How did CN(C)C(=O)C[C@H]1CC[C@H]2[C@@H](COC[C@@H](O)CN2CC2CC2)O1 do in these assays?
Casp6 inh: -6

How did Cc1cc(NC(=O)CN2C(=O)NC(C)(c3ccccc3)C2=O)no1 (stereo not drawn) do in these assays?
NSD2 inh: 0; MBD2 DNA inh: 3; LEDGF integ inh: 1; TDP2 absorb: 17; UHRF1 binding: 97*

What do the screens show for `COc1ccc(CCNS(=O)(=O)c2cc3c4c(c2)CC(=O)N4CCC3)cc1`?
NSD2 inh: 14; MBD2 DNA inh: 3; LEDGF integ inh: 1; TDP2 absorb: 3; UHRF1 binding: 26*; Casp6 inh: 4

How did CC(C)(C)NC(=S)N/N=C/c1c(Cl)cccc1Cl do in these assays?
NSD2 inh: -2; MBD2 DNA inh: 0; LEDGF integ inh: 3; TDP2 absorb: 6; UHRF1 binding: 36*; Casp6 inh: 0

Results for C[C@@H]1CN([C@@H](C)CO)C(=O)c2ccccc2-c2ccccc2CO[C@@H]1CN(C)S(=O)(=O)Cc1ccccc1 ?
Casp6 inh: 0

How did O=C(C[C@@H]1C=C[C@H](NC(=O)c2ccncc2)[C@@H](CO)O1)Nc1ccccc1 do in these assays?
Casp6 inh: 1

How did Nc1nc(Cn2nnc(-c3ccccc3F)n2)nc(N2CCOCC2)n1 do in these assays?
NSD2 inh: 0; MBD2 DNA inh: -3; LEDGF integ inh: 1; TDP2 absorb: 4; UHRF1 binding: -1; Casp6 inh: 0

What do the screens show for `N=C1/C(=C\c2coc3ccc(O)cc3c2=O)C(=O)N=C2SC=CN12`?
NSD2 inh: 35; MBD2 DNA inh: -7; LEDGF integ inh: 8; TDP2 absorb: 2; UHRF1 binding: -9; Casp6 inh: 42*

What do the screens show for `O=C(C[C@@H]1C=C[C@@H](NC(=O)c2ccc(F)cc2)[C@@H](CO)O1)NCc1ccncn1`?
Casp6 inh: 87*

What do the screens show for `Cc1noc(C)c1S(=O)(=O)Nc1cccc2c1O[C@@H](CN(C)S(=O)(=O)c1ccc(F)cc1)[C@@H](C)CN([C@H](C)CO)C2=O`?
Casp6 inh: 3

What do the screens show for `CO[C@@H]1CN(C)C(=O)c2ccc(NC(C)=O)cc2OC[C@@H](C)N(C(=O)c2cccnc2)C[C@@H]1C`?
Casp6 inh: 2

Results for OC[C@H]1O[C@@H](c2nc(-c3ccc4c(c3)CCO4)no2)[C@H](O)[C@@H](O)[C@H]1O ?
NSD2 inh: -2; MBD2 DNA inh: 2; LEDGF integ inh: 1; TDP2 absorb: 6; UHRF1 binding: -1; Casp6 inh: -1

What do the screens show for `O=C([C@@H]1[C@@H](CO)[C@@H]2Cn3c(cccc3=O)[C@@H]2N1Cc1cc(F)ccc1F)N1CCOCC1`?
Casp6 inh: 49*

Results for CC(C)C[C@@H](CN)NC(=O)c1nc[nH]c1C(=O)N[C@@H](Cc1c[nH]c2ccccc12)C(=O)CNC[C@H](C)NC(=O)c1nc[nH]c1C(=O)N[C@@H](C)C(=O)O ?
MBD2 DNA inh: 12; LEDGF integ inh: -1; TDP2 absorb: 10; UHRF1 binding: 24*; Casp6 inh: 7

How did C[C@@H]1COc2cc(NCCO)ccc2S(=O)(=O)N1 do in these assays?
MBD2 DNA inh: 8; LEDGF integ inh: 0; TDP2 absorb: 2; UHRF1 binding: 22*; Casp6 inh: 0

What do the screens show for `O=C(Nc1cccc(F)c1)N1CCCCN2[C@@H](CO)[C@H](c3ccc(C#Cc4ccccc4)cc3)[C@@H]2C1`?
Casp6 inh: 1

How did COc1ccc(S(=O)(=O)n2nc(OC(=O)c3ccccc3)cc2N)cc1 do in these assays?
NSD2 inh: -5; MBD2 DNA inh: -6; LEDGF integ inh: 1; TDP2 absorb: 0; UHRF1 binding: -1

How did OCc1cn(-c2ccccc2)nc1-c1ccco1 do in these assays?
NSD2 inh: -1; MBD2 DNA inh: 1; LEDGF integ inh: -3; TDP2 absorb: 3; UHRF1 binding: -2

Results for CSc1ccc(CN2CCC2(C)C(=O)Nc2cccc(NS(C)(=O)=O)c2)cc1 (stereo not drawn) ?
NSD2 inh: 6; MBD2 DNA inh: -2; LEDGF integ inh: 3; TDP2 absorb: -5; UHRF1 binding: 2; Casp6 inh: 41*

How did CCNC(=S)N1CCCCC1CO (stereo not drawn) do in these assays?
NSD2 inh: -6; MBD2 DNA inh: -1; LEDGF integ inh: 4; TDP2 absorb: -8; UHRF1 binding: 4; Casp6 inh: 47*

Results for Cc1cccc2c1NC1(CCCC1)CC2C (stereo not drawn) ?
NSD2 inh: 0; MBD2 DNA inh: -3; LEDGF integ inh: -1; TDP2 absorb: 4; UHRF1 binding: 22*; Casp6 inh: 2

How did O=C(O)CCCC(=O)Nc1ccccc1C(=O)O do in these assays?
NSD2 inh: 0; MBD2 DNA inh: 1; LEDGF integ inh: 16*; TDP2 absorb: 1; UHRF1 binding: 0

How did COCCNC(=O)C[C@@H]1C=C[C@@H](NS(=O)(=O)c2ccc(C)cc2)[C@H](CO)O1 do in these assays?
Casp6 inh: 0

How did CC(C)N1CCC(N2CCN(Cc3cccc4nonc34)CC2CCO)CC1 (stereo not drawn) do in these assays?
NSD2 inh: 2; MBD2 DNA inh: -2; LEDGF integ inh: -13; TDP2 absorb: 6; UHRF1 binding: 79*; Casp6 inh: -14

How did COCC#Cc1ccc([C@@H]2[C@@H](CO)N3C(=O)CN(C(=O)Nc4ccc(F)cc4)C[C@@H]23)cc1 do in these assays?
Casp6 inh: -1
